In the EternaBench riboswitch data:

Tested on: MS2 coat protein
Experiment: apparent Kd, MS2 coat protein; higher = weaker binding; RNA-MaP array; FMN 200 µM where present
Procedure, shortened: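 Green signal was scaled to red-channel RNA signal and control-cluster median Fmax, and the apparent Kd was taken as the median of filtered per-cluster binding-curve fits. The binding series used SNAP-549-labelled MS2 coat protein from 0.7 or 1.5 nM, doubling to 3 µM, on designs transcribed by stalled E. coli RNA polymerase on Illumina sequencing-chip clusters. Each series ran without and then with constant ligand in 100 mM Tris-HCl pH 7.5, 80 mM KCl, 4 mM MgCl2, BSA, DTT, yeast tRNA and Tween-20.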

[1] = designed as: ON switch for flavin mononucleotide, no ligand
[2] = ligand present: flavin mononucleotide, designed as: ON switch for flavin mononucleotide
[3] = designed as: OFF switch for flavin mononucleotide, no ligand
[4] = ligand present: flavin mononucleotide, designed as: OFF switch for flavin mononucleotide

| Sequence | apparent Kd [1] [µM] | apparent Kd [2] [µM] | apparent Kd [3] [µM] | apparent Kd [4] [µM] |
| --- | --- | --- | --- | --- |
| CCACGUCACAUUUACAUGAGGAUCACCCAUGUCGAAAGACAUGAGGAUAUGCUACCUAAUUGGUAGCAGAAGGCAUGGACGUGG | 0.203 | 0.284 |  |  |
| GUGUACAGAGGAUAUACUGGAGCUAGGAAACUAGCAACCUCACAUGAGGAUCACCCAUGUAGAAGGCUGUACAC |  |  | 0.402 | 0.0258 |
| UCGAUCGUAUGAGGAUAUGGUACACAAAGUGUACCAGAAGGCAUGUCAAUAGACAUGAGGAUCACCCAUGUAUUAUCGAUCGAA | 0.361 | 0.0517 |  |  |
| UGAUACUAAGAGAAGGUUCAAACUACAUAUUGCAUACAUGAGGAUCACCCAUGUUGGUGAAUAAGAAAGGAUAUUUUACUAUAU |  |  | 0.0482 | 0.0382 |
| UACAUGAGGAUCACCCAUGUUUUGUCGUGUAUGGUAUUUAUCUAGGAUAUCAAUAUAUUUAUUUAUGAGAAGGAGAAUAUUAAU |  |  | 0.038 | 0.0336 |
| AUCUGACAUGAGGAUCACCCAUGUAUUCGAGCAUGAGGAUAUAUGACUCGUCAUCGGCGGAUAGAAGGCAUGGUUG | 0.0975 | 0.189 |  |  |
| GCGCCAUCGUGAGAUGGCGUACCAACAUGAGGAUCACCCAUGUAGGAUAUCGAUUGCUUUGCAGUCGAGAAGGGCAUGAUAAGU |  |  | 0.022 | 0.0284 |
| GGUCGUCACAUAUACAUGAGGAUCACCCAUGUGAAAACACAUGAGGAUAUGGAUCCUAAUUGGAUCCAGAAGGCAUGGACGACC | 0.0421 | 0.00763 |  |  |
| GGAUAGGACAGAGGAUAUACGUGCUAGAGUUACUAGCAAAAUUUCCUCACAUGAGGAUCACCCAUGUAGAAGGCUGUCCUAUCG |  |  | 0.0156 | 0.47 |
| UUGGACGUCGUAGGAUAUGUAGGAUAUUCCUACAUGAGGAUCACCCAUGUUGACAUGGAAGAAGGACAGAAGGACGACGUCCAU | 0.173 | 0.00459 |  |  |
| AAAAAGUCAGGAUAUGGCAAAGGUCACGAAAGUGACAAAGGCUAGAAGGGACAUGAGGAUCACCCAUGUAAAAA |  |  | 0.029 | 0.0324 |
| GGUGUACAUGAGGAUCACCCAUGUCGACCGCUCACAGGAUAUUUAAUACAAACUGGUAGCGGAGAAGGGUGAGGAA | 0.295 | 0.312 |  |  |
| UUUUUAUUUGUAGGAUAUGGAGACAUGAGGAUCACCCAUGUAUGAUAAGCUAAAUUAUGCUGUGGCCAGAAGGAUAUUAUUUUU | 0.0439 | 0.0497 |  |  |
| CGCUAUGACAUAGGAUAUUGGUACAUGAGGAUCACCCAUGUCAACUUUUUAGCAUAAUUUGUUGACAAGAAGGAUGUGGUAGCG | 0.0541 | 0.0126 |  |  |
| UGAUAGCACAGAGGAUAUGCGUAGUGUUAUCUCUACAUGAGGAUCACCCAUGUAGAAGGCUGUGCUAUCUAAGUCGGAAACGAU |  |  | 0.00619 | 0.00986 |
| UUUUAACAUGAGGAUCACCCAUGUGAGGAUAUCGUUAUUUAUAUUAAUAUUAAUAAAACGAGAAGGCACAUUUU |  |  | 0.112 | 0.141 |
| AUAAGCUCGUCAGGAUAUACAACAUUGUGUAAGCAGUGUGGUAUGAUCACAUGAGGAUCACCCAUGUAGAAGGGACGAGCUUAU |  |  | 0.0069 | 0.0449 |
| AGCAUGUUUACAUGAGGAUCACCCAUGUUUAUUUAGGAUUUCAGAAGGUACAAUUUGUGUUAGAGUAAGGAUAUGAUAUAUGCG | 0.012 | 0.00848 |  |  |
| UCGAAGAAGCAAGGAUAUCAAUAUUAGCAAAAUAUGACAUGAGGAUCACCCAUGUAAAUAUGGAGUGAGAAGGUGCAAUAAUUU | 0.274 | 0.149 |  |  |
| AAGUAUAGAGGAUAUAGUGAGUACUACAUGAGGAUCACCCAUGUUCUUCAAAGCGUAUUUCUAGAAGGCUAAUGAA |  |  | 0.05 | 0.114 |
| UGUUGUAUUACAGGAUAUCUAGUAUUUUUAUUUAGAGAAGGGUAUUCACAUGAGGAUCACCCAUGUAUAUACGAGGAAGUUGUG | 0.0343 | 0.0388 |  |  |
| CUCCUCGUGUCGAACAUGAGGAUCACCCAUGUAAUGGGCACCGAGGAUAUCCCGCUGGCGUUAUGGGAGAAGGCGGUGGAUUUA |  |  | 0.0426 | 0.0403 |
| GCCAGAGCAGGAUAUUCAAUAUCACACAUGAGGAUCACCCAUGUCCGGCGAAAGCUGGAGGGAGAAGGGCUCUGGC |  |  | 0.0626 | 0.0187 |
